Results on two compounds are retold here after ChEMBL document CHEMBL1140994, “Ranking the selectivity of PubChem screening hits by activity-based protein profiling: MMP13 as a case study” (Bioorg Med Chem, 2009).

The target in experiment [1] is T1, Matrix metalloproteinase-9 (Homo sapiens, UniProt P14780). In words: Inhibition of human recombinant MMP9 at 200 uM by HxBP-Rh probe-based competitive activity based protein profiling assay in presence of 200 uM HxBP-alkyne. In outline: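 Enzyme 0.5 μM final, in PBS (ADAMTS4, neprilysin) or in 1 mg/mL mouse liver soluble proteome (MMP9). HxBP-Rh probe 0.5 μM final with 200 μM inhibitor or DMSO. Preincubated 30 min on ice, UV 365 nm 1 h on ice. Deglycosylated with PNGase F, then SDS-PAGE with fluorescence scanning. Activity given relative to DMSO control.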

Experiment [2] concerns the target T2, Collagenase 3 (Homo sapiens, UniProt P45452). The experiment in a line: Inhibition of human recombinant MMP13 by fluorogenic substrate assay.
In experiment [3] the target is T2, Collagenase 3. The experiment in a line: Inhibition of human recombinant MMP13 by HxBPyne probe-based competitive activity based protein profiling assay.
For experiment [4], the target named is Macrophage metalloelastase (Homo sapiens) (UniProt P39900). In words: Inhibition of human recombinant MMP12 at 200 uM by HxBPyne probe-based competitive activity based protein profiling assay in presence of 5 uM HxBpane competitor. In a few lines: (§1)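 Recombinant enzyme at 0.5 μM final in mouse liver soluble proteome (1 mg protein/mL in PBS). HxBPyne probe cocktail 0.5 μM total final, with inhibitor 200 μM or DMSO. Preincubated 30 min on ice, then UV 365 nm for 1 h on ice. Rhodamine-azide click chemistry, 1 h RT in dark. SDS-PAGE with in-gel fluorescence; band intensity given as % of DMSO control.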

The target of experiment [5] is 72 kDa type IV collagenase (Homo sapiens) (UniProt P08253). In words: Inhibition of human recombinant MMP2 at 200 uM by HxBPyne probe-based competitive activity based protein profiling assay in presence of 5 uM HxBpane competitor. In outline:
as §1

Experiment [6] concerns the target T3, Disintegrin and metalloproteinase domain-containing protein 8 (Homo sapiens) (UniProt P78325).
T3 sequence (whole entry): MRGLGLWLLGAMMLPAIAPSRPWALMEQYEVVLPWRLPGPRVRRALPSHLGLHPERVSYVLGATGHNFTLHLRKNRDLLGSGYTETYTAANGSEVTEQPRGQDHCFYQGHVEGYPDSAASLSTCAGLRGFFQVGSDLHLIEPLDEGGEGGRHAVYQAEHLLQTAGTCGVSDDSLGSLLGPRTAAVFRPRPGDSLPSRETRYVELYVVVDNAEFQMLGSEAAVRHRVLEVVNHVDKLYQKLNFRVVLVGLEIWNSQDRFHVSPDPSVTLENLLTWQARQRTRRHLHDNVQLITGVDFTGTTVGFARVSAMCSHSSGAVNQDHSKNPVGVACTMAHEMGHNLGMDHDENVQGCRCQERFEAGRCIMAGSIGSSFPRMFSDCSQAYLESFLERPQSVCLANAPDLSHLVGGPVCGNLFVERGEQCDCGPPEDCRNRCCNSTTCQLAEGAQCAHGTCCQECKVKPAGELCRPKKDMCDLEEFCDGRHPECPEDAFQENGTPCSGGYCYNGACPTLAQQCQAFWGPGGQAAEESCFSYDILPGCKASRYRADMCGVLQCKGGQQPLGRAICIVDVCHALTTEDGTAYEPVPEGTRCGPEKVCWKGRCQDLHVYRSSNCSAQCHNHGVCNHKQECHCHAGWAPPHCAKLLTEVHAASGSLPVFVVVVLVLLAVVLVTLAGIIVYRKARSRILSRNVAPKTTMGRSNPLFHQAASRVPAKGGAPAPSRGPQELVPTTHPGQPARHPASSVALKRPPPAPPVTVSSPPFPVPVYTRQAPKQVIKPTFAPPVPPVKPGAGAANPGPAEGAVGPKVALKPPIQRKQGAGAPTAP
The experiment in a line: Inhibition of human recombinant ADAM8 at 200 uM by HxBPyne probe-based competitive activity based protein profiling assay in presence of 5 uM HxBpane competitor. In a few lines:
as §1

For experiment [7], the target named is Stromelysin-2 (Homo sapiens) (UniProt P09238). In words: Inhibition of human recombinant MMP10 at 200 uM by HxBPyne probe-based competitive activity based protein profiling assay in presence of 5 uM HxBpane competitor. In outline: as §1
The target of experiment [8] is T4, Neutrophil collagenase (Homo sapiens, UniProt P22894). In words: Inhibition of human recombinant MMP8 at 200 uM by HxBPyne probe-based competitive activity based protein profiling assay in presence of 5 uM HxBpane competitor. In outline:
as §1
Target sequence in this assay (P22894 101-467 limits assumed): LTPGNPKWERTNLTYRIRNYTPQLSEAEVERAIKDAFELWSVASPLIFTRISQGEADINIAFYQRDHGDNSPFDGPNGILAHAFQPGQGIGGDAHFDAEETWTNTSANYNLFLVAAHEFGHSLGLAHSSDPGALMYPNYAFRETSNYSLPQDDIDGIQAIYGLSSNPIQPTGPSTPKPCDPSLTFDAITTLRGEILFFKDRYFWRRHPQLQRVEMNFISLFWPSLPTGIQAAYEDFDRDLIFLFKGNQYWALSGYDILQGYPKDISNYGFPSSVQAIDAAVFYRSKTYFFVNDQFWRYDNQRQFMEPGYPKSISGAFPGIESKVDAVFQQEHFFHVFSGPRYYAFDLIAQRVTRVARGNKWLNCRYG

The target of experiment [9] is T4, Neutrophil collagenase. The experiment in a line: Inhibition of human recombinant MMP8 by fluorogenic substrate assay. In a few lines: (§2)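 Enzyme (MMP8 6 nM, MMP9 2 nM, MMP13 1.5 nM final) preincubated with inhibitor 30 min in 50 mM HEPES pH 7.5, 10 mM CaCl2, 0.05% Brij-35, at RT. Mca-PLGL-Dpa-AR-NH2 added at 5 μM; fluorescence (ex 328/em 393 nm) read each minute for 10 min. Initial rates by linear least squares; IC50 from variable-slope sigmoidal fit. Triplicate; mean with 95% CI.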
Target sequence in this assay (P22894 whole entry): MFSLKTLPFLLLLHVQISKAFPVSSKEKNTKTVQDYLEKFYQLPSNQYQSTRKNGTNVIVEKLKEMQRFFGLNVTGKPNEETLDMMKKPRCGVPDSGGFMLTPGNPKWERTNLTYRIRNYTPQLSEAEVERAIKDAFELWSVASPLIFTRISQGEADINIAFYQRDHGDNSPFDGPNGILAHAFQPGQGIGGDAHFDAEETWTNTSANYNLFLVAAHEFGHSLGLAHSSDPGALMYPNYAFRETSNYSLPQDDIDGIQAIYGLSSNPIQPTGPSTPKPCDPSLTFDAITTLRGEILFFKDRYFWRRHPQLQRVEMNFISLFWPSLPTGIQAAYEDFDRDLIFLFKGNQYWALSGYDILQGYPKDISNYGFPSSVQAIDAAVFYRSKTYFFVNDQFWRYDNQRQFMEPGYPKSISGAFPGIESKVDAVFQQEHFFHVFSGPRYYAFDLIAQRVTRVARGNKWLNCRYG

The target in experiment [10] is T1, Matrix metalloproteinase-9. The experiment in a line: Inhibition of human recombinant MMP9 by fluorogenic substrate assay. In outline:
as §2

In experiment [11] the target is Stromelysin-1 (Homo sapiens) (UniProt P08254). The experiment in a line: Inhibition of human recombinant MMP3 at 200 uM by HxBPyne probe-based competitive activity based protein profiling assay in presence of 5 uM HxBpane competitor. In a few lines: as §1
Experiment [12] deals with T5, Stromelysin-3 (Homo sapiens) (UniProt P24347).
T5 sequence (whole entry): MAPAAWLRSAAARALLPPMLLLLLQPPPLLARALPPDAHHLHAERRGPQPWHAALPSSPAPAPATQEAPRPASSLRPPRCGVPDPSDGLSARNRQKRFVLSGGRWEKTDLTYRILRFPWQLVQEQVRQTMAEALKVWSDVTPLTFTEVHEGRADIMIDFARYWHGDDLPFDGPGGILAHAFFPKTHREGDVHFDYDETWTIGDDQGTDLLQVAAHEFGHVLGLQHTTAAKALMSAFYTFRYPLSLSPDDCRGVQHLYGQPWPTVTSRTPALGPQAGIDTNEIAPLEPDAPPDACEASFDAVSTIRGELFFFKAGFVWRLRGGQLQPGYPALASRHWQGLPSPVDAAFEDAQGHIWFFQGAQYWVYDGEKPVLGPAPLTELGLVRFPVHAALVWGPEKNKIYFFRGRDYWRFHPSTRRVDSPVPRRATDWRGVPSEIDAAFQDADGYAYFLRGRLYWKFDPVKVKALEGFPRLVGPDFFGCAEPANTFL
In words: Inhibition of human recombinant MMP11 at 200 uM by HxBPyne probe-based competitive activity based protein profiling assay in presence of 5 uM HxBpane competitor. In outline:
as §1

In experiment [13] the target is Matrix metalloproteinase-24 (Homo sapiens) (UniProt Q9Y5R2). The experiment in a line: Inhibition of human recombinant MMP24 at 200 uM by HxBPyne probe-based competitive activity based protein profiling assay in presence of 5 uM HxBpane competitor. In outline:
as §1

In experiment [14] the target is Matrix metalloproteinase-16 (Homo sapiens) (UniProt P51512). The experiment in a line: Inhibition of human recombinant MMP16 at 200 uM by HxBPyne probe-based competitive activity based protein profiling assay in presence of 5 uM HxBpane competitor. In a few lines: as §1
For experiment [15], the target named is Matrix metalloproteinase-15 (Homo sapiens) (UniProt P51511). The experiment in a line: Inhibition of human recombinant MMP15 at 200 uM by HxBPyne probe-based competitive activity based protein profiling assay in presence of 5 uM HxBpane competitor. In a few lines: as §1
The target in experiment [16] is T6, A disintegrin and metalloproteinase with thrombospondin motifs 5 (Homo sapiens) (UniProt Q9UNA0).
T6 sequence (whole entry): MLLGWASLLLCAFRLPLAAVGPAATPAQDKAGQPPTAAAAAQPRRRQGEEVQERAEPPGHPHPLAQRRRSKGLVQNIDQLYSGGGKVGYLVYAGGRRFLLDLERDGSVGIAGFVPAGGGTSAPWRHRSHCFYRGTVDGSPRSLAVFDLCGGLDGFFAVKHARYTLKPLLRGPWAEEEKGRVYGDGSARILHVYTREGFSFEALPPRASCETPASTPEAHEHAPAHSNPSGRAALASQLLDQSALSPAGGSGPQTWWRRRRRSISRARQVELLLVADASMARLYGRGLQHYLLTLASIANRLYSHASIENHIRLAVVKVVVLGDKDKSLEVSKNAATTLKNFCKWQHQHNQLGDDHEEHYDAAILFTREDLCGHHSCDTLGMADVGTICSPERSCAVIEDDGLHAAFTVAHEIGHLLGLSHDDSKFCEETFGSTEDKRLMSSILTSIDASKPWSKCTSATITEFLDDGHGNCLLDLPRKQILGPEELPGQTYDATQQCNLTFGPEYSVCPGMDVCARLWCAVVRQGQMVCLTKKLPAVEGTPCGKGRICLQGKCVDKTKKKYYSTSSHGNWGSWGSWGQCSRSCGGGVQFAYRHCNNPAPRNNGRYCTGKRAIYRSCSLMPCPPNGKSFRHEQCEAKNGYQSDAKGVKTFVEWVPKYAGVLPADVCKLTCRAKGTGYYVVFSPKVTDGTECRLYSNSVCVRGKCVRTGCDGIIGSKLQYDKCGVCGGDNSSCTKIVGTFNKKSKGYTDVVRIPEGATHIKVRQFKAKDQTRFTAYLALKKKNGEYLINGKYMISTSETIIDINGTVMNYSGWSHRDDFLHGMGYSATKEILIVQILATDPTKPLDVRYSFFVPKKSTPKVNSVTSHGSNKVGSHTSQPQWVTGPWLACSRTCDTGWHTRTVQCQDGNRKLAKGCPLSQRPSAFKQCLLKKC
In words: Inhibition of human recombinant ADAMTS5 at 200 uM by HxBPyne probe-based competitive activity based protein profiling assay in presence of 5 uM HxBpane competitor. In outline:
as §1

The target in experiment [17] is Matrix metalloproteinase-14 (Homo sapiens) (UniProt P50281). In words: Inhibition of human recombinant MMP14 at 200 uM by HxBPyne probe-based competitive activity based protein profiling assay in presence of 5 uM HxBpane competitor. In a few lines:
as §1

Activity calls are given as the source filed them. The calls are words filed in the database; no cut-off is given here.

T1 sequence (P14780 whole entry): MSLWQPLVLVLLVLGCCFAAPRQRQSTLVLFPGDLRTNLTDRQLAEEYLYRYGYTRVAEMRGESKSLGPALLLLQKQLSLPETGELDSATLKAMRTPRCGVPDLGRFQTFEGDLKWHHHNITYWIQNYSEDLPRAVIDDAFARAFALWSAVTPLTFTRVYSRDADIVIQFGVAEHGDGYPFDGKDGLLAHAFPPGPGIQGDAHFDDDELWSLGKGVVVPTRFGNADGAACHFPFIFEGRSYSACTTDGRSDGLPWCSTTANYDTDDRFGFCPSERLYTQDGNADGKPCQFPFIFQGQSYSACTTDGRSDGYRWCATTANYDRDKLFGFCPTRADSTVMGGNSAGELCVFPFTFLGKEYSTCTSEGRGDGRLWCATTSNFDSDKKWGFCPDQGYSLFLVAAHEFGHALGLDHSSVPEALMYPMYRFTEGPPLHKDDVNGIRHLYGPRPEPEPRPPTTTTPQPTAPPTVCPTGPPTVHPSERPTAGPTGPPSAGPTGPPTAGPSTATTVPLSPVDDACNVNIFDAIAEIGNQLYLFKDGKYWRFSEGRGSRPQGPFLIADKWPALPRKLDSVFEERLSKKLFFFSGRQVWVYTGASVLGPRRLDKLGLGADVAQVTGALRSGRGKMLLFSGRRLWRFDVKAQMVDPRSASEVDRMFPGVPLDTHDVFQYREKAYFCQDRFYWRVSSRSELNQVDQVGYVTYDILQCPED
Sequence of Macrophage metalloelastase (Homo sapiens) (P39900 106-470 limits assumed): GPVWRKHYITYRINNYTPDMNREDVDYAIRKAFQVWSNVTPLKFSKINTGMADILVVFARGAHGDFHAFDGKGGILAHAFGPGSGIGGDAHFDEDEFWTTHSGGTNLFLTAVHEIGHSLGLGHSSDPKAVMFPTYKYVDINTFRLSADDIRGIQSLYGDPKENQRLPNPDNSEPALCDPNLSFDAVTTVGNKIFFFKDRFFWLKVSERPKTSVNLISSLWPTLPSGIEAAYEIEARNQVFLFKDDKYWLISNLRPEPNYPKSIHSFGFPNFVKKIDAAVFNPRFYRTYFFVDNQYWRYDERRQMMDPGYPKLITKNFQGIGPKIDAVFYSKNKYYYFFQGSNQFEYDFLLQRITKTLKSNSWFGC
Sequence of Stromelysin-1 (Homo sapiens) (P08254 100-477 limits assumed): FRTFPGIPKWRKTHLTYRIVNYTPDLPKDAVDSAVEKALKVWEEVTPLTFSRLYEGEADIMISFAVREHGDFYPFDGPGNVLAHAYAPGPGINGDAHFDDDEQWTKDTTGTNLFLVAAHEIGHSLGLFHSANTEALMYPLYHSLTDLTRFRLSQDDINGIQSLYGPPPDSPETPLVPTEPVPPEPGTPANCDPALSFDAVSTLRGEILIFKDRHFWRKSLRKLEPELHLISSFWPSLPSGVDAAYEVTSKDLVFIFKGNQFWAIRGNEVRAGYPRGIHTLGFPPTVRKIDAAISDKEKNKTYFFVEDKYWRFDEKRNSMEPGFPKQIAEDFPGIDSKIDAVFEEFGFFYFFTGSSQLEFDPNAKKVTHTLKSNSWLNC
Sequence of Stromelysin-2 (Homo sapiens) (P09238 99-476 limits assumed): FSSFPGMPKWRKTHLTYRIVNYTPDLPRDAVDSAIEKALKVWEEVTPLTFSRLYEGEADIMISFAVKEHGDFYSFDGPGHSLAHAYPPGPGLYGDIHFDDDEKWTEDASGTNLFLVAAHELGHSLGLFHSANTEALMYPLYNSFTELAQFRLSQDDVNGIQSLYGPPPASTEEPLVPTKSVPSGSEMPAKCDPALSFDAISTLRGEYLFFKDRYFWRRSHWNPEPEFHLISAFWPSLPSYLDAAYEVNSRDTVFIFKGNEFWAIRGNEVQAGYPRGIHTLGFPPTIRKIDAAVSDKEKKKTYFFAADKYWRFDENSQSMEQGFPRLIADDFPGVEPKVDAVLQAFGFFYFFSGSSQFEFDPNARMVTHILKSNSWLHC
Sequence of 72 kDa type IV collagenase (Homo sapiens) (P08253 110-660 limits assumed): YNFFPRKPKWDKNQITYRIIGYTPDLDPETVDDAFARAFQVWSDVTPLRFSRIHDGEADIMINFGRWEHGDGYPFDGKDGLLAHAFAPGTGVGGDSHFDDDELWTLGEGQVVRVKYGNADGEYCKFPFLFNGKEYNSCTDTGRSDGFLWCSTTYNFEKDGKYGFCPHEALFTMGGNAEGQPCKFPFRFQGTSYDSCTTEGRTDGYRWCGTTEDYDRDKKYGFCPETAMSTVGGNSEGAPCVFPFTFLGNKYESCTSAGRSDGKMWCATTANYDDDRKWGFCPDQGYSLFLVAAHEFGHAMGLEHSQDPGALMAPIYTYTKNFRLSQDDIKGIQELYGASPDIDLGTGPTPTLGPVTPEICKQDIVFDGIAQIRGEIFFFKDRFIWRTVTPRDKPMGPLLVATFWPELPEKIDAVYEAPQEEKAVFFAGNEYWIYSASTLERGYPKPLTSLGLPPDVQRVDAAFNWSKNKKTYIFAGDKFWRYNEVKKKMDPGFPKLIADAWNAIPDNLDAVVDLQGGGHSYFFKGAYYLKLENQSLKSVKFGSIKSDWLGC
Sequence of Matrix metalloproteinase-15 (Homo sapiens) (P51511 132-669 limits assumed): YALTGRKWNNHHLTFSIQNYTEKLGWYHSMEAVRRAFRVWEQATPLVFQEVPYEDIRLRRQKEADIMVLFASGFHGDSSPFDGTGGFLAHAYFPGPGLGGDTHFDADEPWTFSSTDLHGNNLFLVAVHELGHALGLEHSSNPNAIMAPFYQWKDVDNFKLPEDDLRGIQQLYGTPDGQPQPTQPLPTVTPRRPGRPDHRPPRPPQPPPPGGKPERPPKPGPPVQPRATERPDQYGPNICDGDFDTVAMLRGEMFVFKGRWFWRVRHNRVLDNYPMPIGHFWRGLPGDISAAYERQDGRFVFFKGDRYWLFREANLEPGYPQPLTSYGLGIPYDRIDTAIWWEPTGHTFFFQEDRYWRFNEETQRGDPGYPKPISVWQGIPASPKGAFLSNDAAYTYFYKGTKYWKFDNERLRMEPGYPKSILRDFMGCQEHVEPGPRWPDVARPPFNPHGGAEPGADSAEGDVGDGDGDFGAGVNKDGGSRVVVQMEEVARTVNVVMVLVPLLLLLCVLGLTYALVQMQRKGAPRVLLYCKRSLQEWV
Sequence of Matrix metalloproteinase-16 (Homo sapiens) (P51512 whole entry): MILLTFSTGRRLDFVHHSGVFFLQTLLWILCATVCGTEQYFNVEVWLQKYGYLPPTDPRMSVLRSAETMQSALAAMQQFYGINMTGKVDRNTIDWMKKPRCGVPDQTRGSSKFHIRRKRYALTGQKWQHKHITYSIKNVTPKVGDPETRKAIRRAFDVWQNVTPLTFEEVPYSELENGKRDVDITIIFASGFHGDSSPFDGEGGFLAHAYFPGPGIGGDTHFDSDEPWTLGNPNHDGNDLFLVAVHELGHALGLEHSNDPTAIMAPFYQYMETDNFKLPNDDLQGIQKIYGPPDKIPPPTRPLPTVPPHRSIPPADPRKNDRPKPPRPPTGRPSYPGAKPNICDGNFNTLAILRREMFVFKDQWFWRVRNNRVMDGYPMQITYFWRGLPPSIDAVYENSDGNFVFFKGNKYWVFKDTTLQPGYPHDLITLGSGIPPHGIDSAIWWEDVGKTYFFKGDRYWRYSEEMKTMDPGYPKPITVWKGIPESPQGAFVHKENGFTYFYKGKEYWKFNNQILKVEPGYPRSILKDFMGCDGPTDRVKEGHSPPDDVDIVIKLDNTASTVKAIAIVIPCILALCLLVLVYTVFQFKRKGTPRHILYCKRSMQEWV

With `CCCCCCOc1ccc(C(CC(=O)O)C(N)=O)cc1` (stereo unspecified), the result (in [1]; in experiment [4]; in experiment [5]; in [6]; in experiment [7]; on Neutrophil collagenase [8]) was Active. In experiment [11], the result was Active. The IC50 at Collagenase 3 [2] was found to be 1300 nM; at Collagenase 3 [3], 27 µM; at Neutrophil collagenase [9], 670 nM; in experiment [10] it was 0.16 µM.

`O=C(O)CCC(NS(=O)(=O)c1ccc(-c2ccccc2)cc1)C(=O)O` (stereo unspecified): the IC50 at Collagenase 3 [2] worked out at 280 nM; at Collagenase 3 [3] it was 13 µM; on Neutrophil collagenase [9], 24 nM; in [10], 14 µM. The result in experiment [12], in experiment [4], in [13], in experiment [5], in [7] and in [14] was Active. The result (in experiment [15]; on Neutrophil collagenase [8]; in experiment [16]; in experiment [17]; in experiment [11]) was Active.
